Source: ChEMBL document CHEMBL2021827, “Caspase-1 inhibitors from an extremophilic fungus that target specific leukemia cell lines” (2012)
Activity calls are given as the source filed them. No cut-off for these calls is given here.

Legend:
[1] = tested on: THP-1; experiment: Inhibition of IL-1beta production in human THP1 cells at 250 uM by ELISA; format: functional, cell-based
How it was run: (§1)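 THP-1 cells are kept in RPMI with 10% FBS, 0.05 mM 2-mercaptoethanol, sodium pyruvate and penicillin/streptomycin/amphotericin B. They are differentiated with PMA (1 µg/mL) 24 h beforehand, scraped, and resuspended at 1.0 × 10^6 cells/mL. Cells are co-exposed to compound, LPS (20 ng/mL) and TiO2 nanowires (100 µg/mL) for 24 h at 37 °C in CO2. Supernatant IL-1β is measured by ELISA read at 490 nm.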

[2] = tested on: HL-60(TB); experiment: Cytotoxicity against human HL-60(TB) cells by MTS assay; format: functional
[3] = molecular target: T1, Caspase-1 (Homo sapiens) (UniProt P29466); experiment: Inhibition of caspase-1 in human THP1 cells after 24 hrs by fluorometric assay; format: cell-based; conditions: THP-1
T1 sequence (whole entry): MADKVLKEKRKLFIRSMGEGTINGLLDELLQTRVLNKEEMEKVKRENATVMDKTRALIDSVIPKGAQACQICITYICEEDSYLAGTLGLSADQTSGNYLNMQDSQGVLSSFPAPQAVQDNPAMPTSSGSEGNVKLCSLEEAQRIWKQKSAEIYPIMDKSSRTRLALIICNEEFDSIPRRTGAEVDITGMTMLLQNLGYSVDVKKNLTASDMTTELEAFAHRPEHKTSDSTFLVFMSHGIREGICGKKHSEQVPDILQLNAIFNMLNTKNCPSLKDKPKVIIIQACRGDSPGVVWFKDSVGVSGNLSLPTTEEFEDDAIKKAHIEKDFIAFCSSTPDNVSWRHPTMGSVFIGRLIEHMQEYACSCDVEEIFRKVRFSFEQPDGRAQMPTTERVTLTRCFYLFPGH

[4] = tested on: Leukemia cell; experiment: Cytotoxicity against human leukemia cells by MTS assay; format: functional, cell-based
[5] = tested on: THP-1; experiment: Inhibition of IL-1beta production in human THP1 cells at 5 uM by dilution assay; format: functional, cell-based; how it was run: as §1
[6] = tested on: RPMI-8226; experiment: Cytotoxicity against human RPMI8226 cells by MTS assay; format: functional
[7] = tested on: SR; experiment: Cytotoxicity against human SR cells by MTS assay; format: functional
[8] = tested on: THP-1; experiment: Inhibition of IL-1beta production in human THP1 cells at 50 uM by dilution assay; format: functional, cell-based; how it was run: as §1
[9] = tested on: CCRF-CEM; experiment: Cytotoxicity against human CCRF-CEM cells by MTS assay; format: functional

SMILES	inhibition [1]	Activity [4]	IC100 [3]	also measured
C/C=C/c1cc(=O)c([C@@H]2OC(=O)c3cc(OC)cc(OC)c32)co1	Active			
CCCc1cc(=O)c([C@@H]2OC(=O)c3cc(OC)cc(OC)c32)co1	Active			Activity [2]: inactive; inhibition [3]: inactive
C/C=C/C1=CC2=CC(=O)[C@](C)(OC(=O)c3c(C)cc(O)cc3O)[C@H](O)[C@H]2CO1 [BERKAZAPHILONE B]	Active	Active	25 µM	inhibition [5]: Active; GI50 [6]: 2140 nM
C/C=C/C1=CC2=CC(=O)[C@](C)(O)[C@H](OC(=O)c3c(C)cc(O)cc3O)[C@H]2CO1 [BERKAZAPHILONE C]	Active	Active	25 µM	GI50 [7]: 380 nM; inhibition [8]: Active
COc1cc(OC)c2c(c1)C(=O)O[C@H]2c1coc(C)cc1=O [PENISIMPLICISSIN]	Active	Active		GI50 [9]: 200 nM; GI50 [2]: 1480 nM
